Measured values of several laboratories.
Compare with care: the assays were run in different laboratories.
Observed: cell growth or viability

| SMILES | cell line | assay | conditions | IC50 |
| --- | --- | --- | --- | --- |
| N#CC(=Cc1cn(Cc2ccc(Cl)cc2)c2ccccc12)C(=O)c1c[nH]c2ccccc12 | MIA PaCa-2 | MTT | 48 h | 4.9 µM |
| Cc1ncsc1-c1ccc([C@H](C)NC(=O)[C@@H]2C[C@@H](O)CN2C(=O)[C@@H](NC(=O)CCCCCCCS(=O)(=O)NC(=O)c2nc(N3CCc4cccc(C(=O)Nc5nc6ccccc6s5)c4C3)ccc2-c2cnn(CC34CC5CC(CC(C5)C3)C4)c2C)C(C)(C)C)cc1 | MOLT-4 | MTS | 48 h | 0.0037 µM |
| O=C(CSc1nc2ccccc2s1)N/N=C/c1ccc(OCC(=O)Nc2ccc([N+](=O)[O-])cc2)cc1 | LN-229 | MTS | 72 h | 4.39 µM |
| Nc1ccccc1NC(=O)c1ccc(Cn2cnc3c(Nc4ccc(Br)cc4F)ncnc32)cc1 | MOLT-4 | MTT | 72 h | 0.45 µM |
| c1ccc(-c2cc(CNc3cccc4cccnc34)on2)nc1 | LN-229 | MTS | 72 h | 22.8 µM |
| CCn1cc(/C=C(\C#N)C(=O)c2c[nH]c3ccccc23)c2ccccc21 | MIA PaCa-2 | MTT | 48 h | > 40 µM |
| CC(C)C(=O)Nc1ccc([N+](=O)[O-])c(C(F)(F)F)c1 | LNCaP | MTS | 48 h | 99.9 µM |
| Cc1nc2c(n1CCCN1CCCCC1)C(=O)c1ccccc1C2=O | MIA PaCa-2 | MTT | – | 14.7 µM |
| COc1cc(C2C3=C(COC3=O)N(CCO)c3cc4c(cc32)CCC4)cc(OC)c1OC (stereo not shown) | BT-549 | ATP luminescence | 48 h | 0.037 µM |
| O=C(NO)c1ccc(Cn2cnc3c(Nc4cccc([N+](=O)[O-])c4)ncnc32)cc1 | MOLT-4 | MTT | 72 h | 0.92 µM |
| FC(F)(F)c1cc(OCc2cc(-c3ccccc3)no2)c2ccccc2n1 | LN-229 | MTS | 72 h | 32.1 µM |
| Cc1ncsc1-c1ccc([C@@H](C)NC(=O)[C@H]2C[C@H](O)CN2C(=O)[C@H](NC(=O)CCCCNC(=O)C23CC4CC(CC(Cn5ncc(-c6ccc(N7CCc8cccc(C(=O)Nc9nc%10ccccc%10s9)c8C7)nc6C(=O)O)c5C)(C4)C2)C3)C(C)(C)C)cc1 | MOLT-4 | MTS | 48 h | > 1 µM |
| N/C(=N\O)c1ccc(-c2cc(CNc3cccc4cccnc34)on2)cc1 | LN-229 | MTS | 72 h | 15.6 µM |
| Cc1ncsc1-c1ccc([C@@H](C)NC(=O)[C@H]2C[C@H](O)CN2C(=O)[C@H](NC(=O)CCNC(=O)C23CC4CC(CC(Cn5ncc(-c6ccc(N7CCc8cccc(C(=O)Nc9nc%10ccccc%10s9)c8C7)nc6C(=O)O)c5C)(C4)C2)C3)C(C)(C)C)cc1 | MOLT-4 | MTS | 48 h | > 1 µM |
| O=c1cc(OCc2cc(-c3ccccn3)no2)c2ccccc2o1 | LN-229 | MTS | 72 h | > 100 µM |
| O=C(CSc1nc2ccccc2s1)N/N=C/c1ccc(OCC(=O)Nc2cccc([N+](=O)[O-])c2)cc1 | MOLT-4 | MTS | 72 h | 15.3 µM |
| Cc1ncsc1-c1ccc([C@H](C)NC(=O)[C@@H]2C[C@@H](O)CN2C(=O)[C@@H](NC(=O)CN2CCN(c3cc(-c4ccccc4O)nnc3N)CC2)C(C)(C)C)cc1 | LNCaP | ATP luminescence | 7 days | 0.0153 µM |
| CC(=NNC(=O)c1cc(-c2ccccc2)n(-c2ccc(S(N)(=O)=O)cc2)n1)c1ccc(C)cc1 | PaCa-2 | fluorescence | 48 h | 11.5 µM |
| Cc1c(-c2ccc(N3CCc4cccc(C(=O)Nc5nc6ccccc6s5)c4C3)nc2C(=O)O)cnn1CC12CC3CC(C1)CC(C(=O)NCCCCNc1cccc4c1C(=O)N(C1CCC(=O)NC1=O)C4=O)(C3)C2 (stereo not shown) | MOLT-4 | MTS | 48 h | 0.0302 µM |
| CNc1cccc(Nc2nc(-c3ccncc3)nc3c2CNCC3)c1 | DU-145 | MTT | – | 45.2 µM |
| Cc1ncsc1-c1ccc([C@@H](C)NC(=O)[C@H]2C[C@H](O)CN2C(=O)[C@H](NC(=O)CCCCCCNC(=O)C23CC4CC(CC(Cn5ncc(-c6ccc(N7CCc8cccc(C(=O)Nc9nc%10ccccc%10s9)c8C7)nc6C(=O)O)c5C)(C4)C2)C3)C(C)(C)C)cc1 | MOLT-4 | MTS | 48 h | 0.157 µM |
| NS(=O)(=O)c1ccc(-n2nc(C(=O)NN=Cc3cccnc3)cc2-c2ccccc2)cc1 | PaCa-2 | fluorescence | 48 h | 27.8 µM |
| Cc1c(-c2ccc(N3CCc4cccc(C(=O)Nc5nc6ccccc6s5)c4C3)nc2C(=O)O)cnn1CC12CC3CC(C1)CC(C(=O)NCCCCCCCCCCNc1cccc4c1C(=O)N(C1CCC(=O)NC1=O)C4=O)(C3)C2 (stereo not shown) | MOLT-4 | MTS | 48 h | 0.021 µM |
| C=C1C[C@@]23CC[C@H]4[C@@](C)(CCC[C@@]4(C)C(=O)O)[C@@H]2CC[C@@H]1C3 | T47D | MTT | 75 h | 150 µM |
| Cc1c(-c2ccc(N3CCc4cccc(C(=O)Nc5nc6ccccc6s5)c4C3)nc2C(=O)O)cnn1CC12CC3CC(CC(C3)C1)C2 | MOLT-4 | MTS | 48 h | 0.0021 µM |
| Nc1cccc2c1C(=O)N(C1CCC(=O)NC1=O)C2=O (stereo not shown) | SU-DHL-2 | CCK-8 | 7 days | 1.5 µM |
| Cc1ncsc1-c1ccc([C@H](CC(=O)NCCCNC(=O)c2nc(N3CCc4cccc(C(=O)Nc5nc6ccccc6s5)c4C3)ccc2-c2cnn(CC34CC5CC(CC(C5)C3)C4)c2C)NC(=O)[C@@H]2C[C@@H](O)CN2C(=O)[C@@H](NC(=O)C2(C#N)CC2)C(C)(C)C)cc1 | MOLT-4 | MTS | 48 h | 0.111 µM |
| CCn1cc(C=C(C#N)C(=O)c2c[nH]c3ccc(OC)cc23)c2ccccc21 | MIA PaCa-2 | MTT | 48 h | 15.5 µM |
